The target of series [1] is T1, BAG family molecular chaperone regulator 3 (Homo sapiens, UniProt O95817). Description: Binding affinity to CM4 sensorchip immobilized glycosylated C-terminal His tagged human BAG3 transfected in HEK293T cells assessed as dissociation constant by SPR analysis. The procedure, abridged:
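SPR single-cycle kinetics on CM4-immobilized HEK-293T-expressed BAG3-His. Increasing compound concentrations in PBS with 5% DMSO and 0.05% P20 were injected at 30 µL/min without regeneration between injections, with blank subtraction. Kd from steady-state analysis, reported as mean ± SEM and compared by Student t-test.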

The test system of series [2] is HD-MB03. Description: Induction of cell cycle arrest in human HD-MB03 cells assessed as accumulation of cells at G2/M phase at 10 uM incubated for 72 hrs by RNase/PI staining based cytofluorimetric analysis (reference value: 4.4%). Format: functional.
In series [3] the target is T1, BAG family molecular chaperone regulator 3. Description: Binding affinity to CM4 sensorchip immobilized C-terminal His tagged human BAG3 transfected in HEK293T cells assessed as binding capacity at 50 uM by SPR analysis. The procedure, abridged:
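SPR screen on BAG3-His amine-coupled to a CM4 chip at 60 µg/mL in pH 2.8 acetate. Compound at 50 µM in PBS with 5% DMSO and 0.05% P20 was injected for 90 s at 30 µL/min, then washed. Chip regenerated with 10 mM glycine pH 3. Bound RU read at equilibrium against a void flow cell; 3–10 repeats, mean ± SEM.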
(In general: In SPR one partner is held on a chip, and binding of the other changes the refractive index at the surface.)

For series [4], the system named is HD-MB03. The experiment in a line: Induction of cell cycle arrest in human HD-MB03 cells assessed as accumulation of cells at S phase at 10 uM incubated for 72 hrs by RNase/PI staining based cytofluorimetric analysis (reference value: 40.9%). Format: functional.
Series [5] has as its system HD-MB03. Description: Cytotoxicity against human HD-MB03 cells assessed as inhibition of cell growth at 2.5 uM incubated for 72 hrs by resazurin dye based analysis relative to control. Format: functional. The method in brief:
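Resazurin viability in HD-MB03 cells, 2000/well, single-agent arm of the 6x6 matrix. Inhibitor was added 24 h after seeding, in a 6-point 2-fold series, duplicates, two independent experiments. After 72 h exposure, resazurin was added at 44 µM final for 3 h at 37 °C and fluorescence read at 590 nm. Viability normalized to 1 µM bortezomib and 0.5% DMSO controls.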

Series [6] relates to HD-MB03. Description: Sensitization of chemotherapy induced cytotoxicity against human HD-MB03 cells assessed as inhibition of cell growth at 2.5 uM incubated for 72 hrs in presence of 0.12 unit of vincristine, etoposide, cisplatin, cyclophosphamide by resazurin dye based analysis (reference value: 51.43 +/- 1.17%). Format: functional.
Series [7] relates to HD-MB03. The experiment in a line: Sensitization of chemotherapy induced cytotoxicity against human HD-MB03 cells assessed as inhibition of cell growth at 5 uM incubated for 72 hrs in presence of 1 unit of vincristine, etoposide, cisplatin, cyclophosphamide by resazurin dye based analysis (reference value: 91.53 +/- 1.15%). Format: functional. (In general: The colour change of resazurin is a common sign of viable cells or microbes.)

The nature of series [8]: Cytotoxicity against resting human PBMC cells assessed as cell growth inhibition incubated for 72 hrs by MTT assay. Format: toxicity, cell-based. (In general: Tetrazolium assays rely on reduction of a dye to a coloured formazan, in cell work by metabolically active cells.)
Series [9] deals with HD-MB03. Description: Sensitization of chemotherapy induced cytotoxicity against human HD-MB03 cells assessed as inhibition of cell growth at 1.25 uM incubated for 72 hrs in presence of 0.25 unit of vincristine, etoposide, cisplatin, cyclophosphamide by resazurin dye based analysis (reference value: 73.44 +/- 0.92%). It counts as functional.
The subject of series [10] is HD-MB03. The experiment in a line: Sensitization of chemotherapy induced cytotoxicity against human HD-MB03 cells assessed as inhibition of cell growth at 10 uM incubated for 72 hrs in presence of 1 unit of vincristine, etoposide, cisplatin, cyclophosphamide by resazurin dye based analysis (reference value: 91.53 +/- 1.15%). It counts as functional.
In series [11] the test system is HD-MB03. The experiment in a line: Induction of apoptosis in human HD-MB03 cells assessed as increase in total apoptotic cells at 20 uM incubated for 24 hrs in presence of chloroquine by Annexin V-FITC/PI staining based cytofluorimetric analysis. Format: functional, cell-based. The method in brief:
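HD-MB03 cells exposed to 20 µM with or without chloroquine for 24 h, then stained with annexin V-FITC and PI for flow cytometry. Mean ± SEM of three independent experiments.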

For series [12], the system named is HD-MB03. Description: Sensitization of chemotherapy induced cytotoxicity against human HD-MB03 cells assessed as inhibition of cell growth at 10 uM incubated for 72 hrs in presence of 0.5 unit of vincristine, etoposide, cisplatin, cyclophosphamide by resazurin dye based analysis (reference value: 83.74+/- 0.54%). It counts as functional.
Series [13] concerns HD-MB03. Description: Induction of apoptosis in human HD-MB03 cells at 20 uM by Annexin V-FITC/PI staining based cytofluorimetric analysis. It counts as functional, cell-based. The settings on record: time 48-72 hrs, TDE = time-dependent effect. The method in brief: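 HD-MB03 cells treated with 20 µM, then stained with annexin V-FITC and PI and analysed by flow cytometry. Mean ± SEM of three independent experiments; 2-way ANOVA with Tukey correction.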

Series [14] deals with HD-MB03. Description: Induction of autophagy in human HD-MB03 cells assessed as increase in LC3 green fluorescence at 20 uM incubated for 24 hrs by immunofluorescence analysis. Format: functional, cell-based. The method in brief: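 HD-MB03 cells transfected with a fluorescent LC3 plasmid, then treated 24 h later with 20 µM, alone or with chloroquine, for 24 h. Live cells stained 30 min with 50 nM LysoTracker Red and 10 µM Hoechst, then imaged by confocal microscopy. Fluorescence per field was expressed relative to DMSO control set to 1. Mean ± SD of three experiments; 2-way ANOVA.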

Series [15] has as its system HD-MB03. The experiment in a line: Sensitization of chemotherapy induced cytotoxicity against human HD-MB03 cells assessed as inhibition of cell growth at 5 uM incubated for 72 hrs in presence of 0.12 unit of vincristine, etoposide, cisplatin, cyclophosphamide by resazurin dye based analysis (reference value: 51.43 +/- 1.17%). It counts as functional.
Series [16] concerns HD-MB03. The experiment in a line: Induction of cell cycle arrest in human HD-MB03 cells assessed as accumulation of cells at S phase at 10 uM incubated for 48 hrs by RNase/PI staining based cytofluorimetric analysis (reference value: 40.9%). It counts as functional.
Series [17] relates to HD-MB03. Description: Induction of apoptosis in human HD-MB03 cells assessed as membrane blebbing at 20 uM incubated for 24 hrs in presence of chloroquine by bright field imaging analysis. It counts as functional, cell-based.
Series [18] deals with HD-MB03. Description: Sensitization of chemotherapy induced cytotoxicity against human HD-MB03 cells assessed as inhibition of cell growth at 20 uM incubated for 72 hrs in presence of 0.25 unit of vincristine, etoposide, cisplatin, cyclophosphamide by resazurin dye based analysis (reference value: 73.44 +/- 0.92%). Format: functional.
Series [19] relates to HD-MB03. The experiment in a line: Sensitization of chemotherapy induced cytotoxicity against human HD-MB03 cells assessed as inhibition of cell growth at 5 uM incubated for 72 hrs in presence of 0.5 unit of vincristine, etoposide, cisplatin, cyclophosphamide by resazurin dye based analysis (reference value: 83.74+/- 0.54%). It counts as functional.
The subject of series [20] is HD-MB03. The experiment in a line: Sensitization of chemotherapy induced cytotoxicity against human HD-MB03 cells assessed as inhibition of cell growth at 5 uM incubated for 72 hrs in presence of 0.25 unit of vincristine, etoposide, cisplatin, cyclophosphamide by resazurin dye based analysis (reference value: 73.44 +/- 0.92%). Format: functional.
In series [21] the test system is HD-MB03. Description: Sensitization of chemotherapy induced cytotoxicity against human HD-MB03 cells assessed as inhibition of cell growth at 10 uM incubated for 72 hrs in presence of 0.12 unit of vincristine, etoposide, cisplatin, cyclophosphamide by resazurin dye based analysis (reference value: 51.43 +/- 1.17%). Format: functional.

The record followed here is ChEMBL document CHEMBL5335790, “Design, synthesis and biological evaluation of novel 2,4-thiazolidinedione derivatives able to target the human BAG3 protein” (Eur J Med Chem, 2023).

Each structure is given as a SMILES string. Activity calls are given as the source filed them. The calls are words filed in the database; no cut-off is given here.

T1 sequence (O95817 whole entry): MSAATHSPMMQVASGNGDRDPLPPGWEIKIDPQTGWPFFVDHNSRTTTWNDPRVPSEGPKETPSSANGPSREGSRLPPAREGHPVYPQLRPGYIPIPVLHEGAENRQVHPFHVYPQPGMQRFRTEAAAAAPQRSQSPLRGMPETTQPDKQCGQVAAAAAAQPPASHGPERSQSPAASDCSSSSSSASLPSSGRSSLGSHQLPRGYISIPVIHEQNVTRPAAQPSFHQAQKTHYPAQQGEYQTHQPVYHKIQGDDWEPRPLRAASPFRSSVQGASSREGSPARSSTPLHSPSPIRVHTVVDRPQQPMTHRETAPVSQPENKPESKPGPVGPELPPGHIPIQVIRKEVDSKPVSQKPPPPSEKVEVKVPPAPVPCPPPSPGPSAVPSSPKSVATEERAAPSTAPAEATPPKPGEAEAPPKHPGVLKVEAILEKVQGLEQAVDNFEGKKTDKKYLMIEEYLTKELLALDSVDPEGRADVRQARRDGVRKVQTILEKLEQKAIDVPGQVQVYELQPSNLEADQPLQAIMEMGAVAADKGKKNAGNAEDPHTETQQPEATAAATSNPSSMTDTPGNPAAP

The Kd is a measure of binding affinity in units of concentration. As usually defined, the inhibition is the change of the read-out against control, counted positive when it falls. The term GI50 denotes the concentration at which growth is held to half of that of the control. On to `CC(C(=O)N1CCOCC1)N1C(=O)S/C(=C\c2cccc(O)c2O)C1=O` (racemic), for which the Kd in series [1] was 45 µM. Further, the Activity was 1.2% in [2]; greater than 5 RU in [3]; 24.8% in series [4]; “Tde” in [13]; 41.44% in [16]. The inhibition at 2.5 µM is -8.3% in series [5] and 53.4% in series [6]. Moreover, the inhibition at 5 µM in series [7] was determined as 92%; in series [15] it was 62.3%; in series [19], 88.4%; in [20], 76.7%. The GI50 at 72 h in series [8] was greater than 100 µM. The inhibition at 1.25 µM in series [9] was found to be 70.3%. In addition, the inhibition at 10 µM in [10] was determined as 92%; in series [12], 89.1%; in series [21] it was 75.8%. Besides, the result in series [11], in series [14] and in series [17] was Active. Besides, in [18], the inhibition at 20 µM was determined as 80.8%.
